Measurements published in ChEMBL document CHEMBL4689842, “EUbOPEN Chemogenomics Library wave 1” (2021).
“And” between values parts separate entries of the source, which are not always exact repeats. Identical values can stand only once.

Key:
Type in all cases: toxicity, cell-based
[1] = test system: HEK-293T; test: Multiplex assay against HEK293T; conditions: human, 1 µM, compound concentration 1 uM;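 as to Population Tubulin-Different-Phenotype (%): share of the cells with healthy nuclei that show this phenotype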
Method in brief: (§1)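 Live cells were stained at seeding with Hoechst33342, BioTracker Green Microtubule Cytoskeleton Dye, MitoTracker Red and Annexin V Alexa Fluor 680, then imaged on a CQ1 microscope at 37°C and 5% CO2 after compound addition. CellPathfinder machine-learning gating split cells into Hoechst high-intensity objects or normal cells. Normal cells were split into healthy, pyknosed or fragmented nuclei, and pyknosed cells into mitotic or apoptotic. Tubulin, mitochondrial-mass and membrane-permeability phenotypes are per cents of healthy-nucleus cells.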

[2] = test system: Fibroblast; test: Incucyte cell viability with human fibroblast; conditions: 10 µM, compound concentration 10 uM; also: filed as whole numbers so only -1 and 0 and 1 occur
[3] = test system: U2OS; test: Incucyte cell viability with U2OS; conditions: human, 10 µM, compound concentration 10 uM; also: filed as whole numbers so only -1 and 0 and 1 occur
[4] = test system: Fibroblast; test: Multiplex assay against human fibroblast; conditions: 12 h, 1 µM, compound concentration 1 uM; method in brief: as §1
[5] = 12 h, replicate number 1, timepoint 12 hours
[6] = 18 h, replicate number 1, timepoint 18 hours
[7] = 24 h, replicate number 1, timepoint 24 hours

CN([C@@H](Cc1ccc(OS(=O)(=O)c2cccc3cnccc23)cc1)C(=O)N1CCN(c2ccccc2)CC1)S(=O)(=O)c1cccc2cnccc12
Population Apoptotic (%) ([1]; 12 h, replicate 1): 32% and 22% | Population Fragmented Nuclei (%) ([1]; 12 h, replicate 1): 26% and 15% | Population Healthy Nuclei (%) ([1]; 12 h, replicate 1): 31% and 38% | Population Hoechst High Intensity Objects (%) ([1]; 12 h, replicate 1): 18% and 15% | Population Membrane Permeable-Phenotype (%) ([1]; 12 h, replicate 1): 34% and 31% | Population Mitochondria Different-Phenotype (%) ([1]; 12 h, replicate 1): 22% | Population Mitotic Cells (%) ([1]; 12 h, replicate 1): 67% and 77% | Population Normal (%) ([1]; 12 h, replicate 1): 81% and 84% | Population Pyknosed Nuclei (%) ([1]; 12 h, replicate 1): 42% and 46% | Population Tubulin-Different-Phenotype (%) ([1]; 12 h, replicate 1): 77% and 86% | Total Cell Count ([1]; 12 h, replicate 1): 417 and 601 | Population Apoptotic (%) ([1]; 12 h, replicate 2): 15% and 13% | Population Fragmented Nuclei (%) ([1]; 12 h, replicate 2): 2% and 3% | Population Healthy Nuclei (%) ([1]; 12 h, replicate 2): 73% | Population Hoechst High Intensity Objects (%) ([1]; 12 h, replicate 2): 3% and 2% | Population Membrane Permeable-Phenotype (%) ([1]; 12 h, replicate 2): 28% and 27% | Population Mitochondria Different-Phenotype (%) ([1]; 12 h, replicate 2): 34% and 43% | Population Mitotic Cells (%) ([1]; 12 h, replicate 2): 84% and 86% | Population Normal (%) ([1]; 12 h, replicate 2): 96% and 97% | Population Pyknosed Nuclei (%) ([1]; 12 h, replicate 2): 23% and 22% | Population Tubulin-Different-Phenotype (%) ([1]; 12 h, replicate 2): 97% | Total Cell Count ([1]; 12 h, replicate 2): 993 and 1067 | Population Apoptotic (%) ([1]; 24 h, replicate 1): 39% and 33% | Population Fragmented Nuclei (%) ([1]; 24 h, replicate 1): 22% and 14% | Population Healthy Nuclei (%) ([1]; 24 h, replicate 1): 46% and 51% | Population Hoechst High Intensity Objects (%) ([1]; 24 h, replicate 1): 14% and 13% | Population Membrane Permeable-Phenotype (%) ([1]; 24 h, replicate 1): 20% | Population Mitochondria Different-Phenotype (%) ([1]; 24 h, replicate 1): 50% and 32% | Population Mitotic Cells (%) ([1]; 24 h, replicate 1): 60% and 66% | Population Normal (%) ([1]; 24 h, replicate 1): 85% and 86% | Population Pyknosed Nuclei (%) ([1]; 24 h, replicate 1): 31% and 33% | Population Tubulin-Different-Phenotype (%) ([1]; 24 h, replicate 1): 88% and 94% | Total Cell Count ([1]; 24 h, replicate 1): 402 and 587 | Population Apoptotic (%) ([1]; 24 h, replicate 2): 11% | Population Fragmented Nuclei (%) ([1]; 24 h, replicate 2): 9% and 3% | Population Healthy Nuclei (%) ([1]; 24 h, replicate 2): 75% and 68% | Population Hoechst High Intensity Objects (%) ([1]; 24 h, replicate 2): 2% and 5% | Population Membrane Permeable-Phenotype (%) ([1]; 24 h, replicate 2): 25% and 18% | Population Mitochondria Different-Phenotype (%) ([1]; 24 h, replicate 2): 40% and 37% | Population Mitotic Cells (%) ([1]; 24 h, replicate 2): 88% | Population Normal (%) ([1]; 24 h, replicate 2): 97% and 94% | Population Pyknosed Nuclei (%) ([1]; 24 h, replicate 2): 15% and 28% | Population Tubulin-Different-Phenotype (%) ([1]; 24 h, replicate 2): 98% and 96% | Total Cell Count ([1]; 24 h, replicate 2): 1327 and 1023 | Growth Rate ([2]; 0 h, replicate number 1, timepoint 0 hours): 1 | Growth Rate ([2]; 6 h, replicate number 2, timepoint 6 hours): 0 | Growth Rate [2, 5]: 1 | Growth Rate ([2]; 12 h, replicate number 2, timepoint 12 hours): 0 | Growth Rate [2, 6]: 1 | Growth Rate [2, 7]: 0 | Growth Rate ([2]; 24 h, replicate number 2, timepoint 24 hours): 1 | Growth Rate ([3]; 0 h, replicate number 2, timepoint 0 hours): 0 | Growth Rate ([3]; 6 h, replicate number 1, timepoint 6 hours): 1 | Growth Rate [3, 5]: 1 | Growth Rate [3, 6]: 1 | Growth Rate [3, 7]: 1 | Population Apoptotic (%) ([4]; replicate 1): 54% and 75% | Population Fragmented Nuclei (%) ([4]; replicate 1): 29% | Population Healthy Nuclei (%) ([4]; replicate 1): 56% and 53% | Population Hoechst High Intensity Objects (%) ([4]; replicate 1): 8% and 14% | Population Membrane Permeable-Phenotype (%) ([4]; replicate 1): 45% | Population Mitotic Cells (%) ([4]; replicate 1): 45% and 25% | Population Normal (%) ([4]; replicate 1): 91% and 85% | Population Pyknosed Nuclei (%) ([4]; replicate 1): 13% and 17% | Population Tubulin-Different-Phenotype (%) ([4]; replicate 1): 57% and 69% | Total Cell Count ([4]; replicate 1): 348 and 189 | Population Apoptotic (%) ([4]; replicate 2): 50% and 80% | Population Fragmented Nuclei (%) ([4]; replicate 2): 53% and 70% | Population Healthy Nuclei (%) ([4]; replicate 2): 39% and 14% | Population Hoechst High Intensity Objects (%) ([4]; replicate 2): 30% and 41% | Population Mitochondria Different-Phenotype (%) ([4]; replicate 2): 39% and 60% | Population Mitotic Cells (%) ([4]; replicate 2): 50% and 20%
